Results published in ChEMBL document CHEMBL4229490, “Cytotoxic and NF-κB and mitochondrial transmembrane potential inhibitory pentacyclic triterpenoids from Syzygium corticosum and their semi-synthetic derivatives” (Bioorg Med Chem, 2018).
Values after ≈ are worked out from the molar mass of the structure shown.

Key:
OVCAR-3 = experiment: Cytotoxicity against human OVCAR3 cells assessed as reduction in cell viability after 72 hrs by CellTiter 96 aqueous one solution assay; type: functional, cell-based; details: OVCAR-3, 72 h
Summary of the method: (§1)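 Cells grown in RPMI 1640 with 10% FBS, penicillin and streptomycin; log-phase cells trypsinized, seeded, left overnight at 37 °C in 5% CO₂, then exposed 72 h to samples diluted from DMSO, with DMSO vehicle and paclitaxel control. Viability read by absorbance. IC50 taken relative to vehicle by nonlinear regression; triplicate, three independent experiments.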

MDA-MB-435 = experiment: Cytotoxicity against human MDA-MB-435 cells assessed as reduction in cell viability after 72 hrs by CellTiter 96 aqueous one solution assay; type: functional, cell-based; details: MDA-MB-435, 72 h; summary of the method: as §1
HT-29 [1] = experiment: Cytotoxicity against human HT-29 cells assessed as reduction in cell viability after 72 hrs by CellTiter 96 aqueous one solution assay; type: functional, cell-based; details: HT-29, 72 h; summary of the method: as §1
MDA-MB-231 = experiment: Cytotoxicity against human MDA-MB-231 cells assessed as reduction in cell viability after 72 hrs by CellTiter 96 aqueous one solution assay; type: functional, cell-based; details: MDA-MB-231, 72 h; summary of the method: as §1
Transcription factor p65 = Transcription factor p65 (Homo sapiens, UniProt Q04206); experiment: Inhibition of biotinylated consensus sequence binding to NF-kB p65 in human HeLa nuclear extracts after 3 hrs by ELISA
Transcription factor p65, sequence (Q04206 whole entry): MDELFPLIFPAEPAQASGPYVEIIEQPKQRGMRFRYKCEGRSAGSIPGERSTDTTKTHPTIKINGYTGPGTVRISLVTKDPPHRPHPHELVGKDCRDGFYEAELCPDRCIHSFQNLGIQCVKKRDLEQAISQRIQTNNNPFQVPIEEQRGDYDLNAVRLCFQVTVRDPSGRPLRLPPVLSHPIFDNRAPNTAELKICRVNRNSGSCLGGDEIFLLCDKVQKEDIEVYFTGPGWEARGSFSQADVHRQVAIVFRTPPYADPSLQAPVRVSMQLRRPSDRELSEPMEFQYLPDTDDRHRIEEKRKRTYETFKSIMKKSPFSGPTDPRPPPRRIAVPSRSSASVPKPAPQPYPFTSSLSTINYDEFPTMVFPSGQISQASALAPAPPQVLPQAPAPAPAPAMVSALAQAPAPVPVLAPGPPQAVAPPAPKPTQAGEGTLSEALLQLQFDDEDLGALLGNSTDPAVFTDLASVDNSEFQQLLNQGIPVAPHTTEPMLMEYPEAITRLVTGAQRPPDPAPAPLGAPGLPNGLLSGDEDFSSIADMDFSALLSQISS

HT-29 [2] = experiment: Inhibition of mitochondrial membrane potential in human HT-29 cells after 3 hrs by JC-1 staining based fluorescence assay; type: functional, cell-based; details: HT-29, 3 h
DU-145 = experiment: Cytotoxicity against human DU145 cells assessed as reduction in cell viability after 72 hrs by CellTiter 96 aqueous one solution assay; type: functional, cell-based; details: DU-145, 72 h
HeLa = experiment: Cytotoxicity against human HeLa cells assessed as reduction in cell viability after 72 hrs by CellTiter 96 aqueous one solution assay; type: functional, cell-based

SMILES | IC50 (OVCAR-3) | IC50 (MDA-MB-435) | IC50 (HT-29 [1]) | IC50 (MDA-MB-231) | IC50 (Transcription factor p65) | IC50 (HT-29 [2]) | IC50 (DU-145) | IC50 (HeLa)
C=C(C)[C@H](O)CC[C@](C)(O)[C@H]1CC[C@]2(C)[C@@H]1CC[C@@H]1[C@@]3(C)CC[C@H](O)C(C)(C)[C@@H]3CC[C@]12C | > 10 µM | > 10 µM | > 10 µM | > 10 µM | – | – | – | –
CC1(C)C[C@H](O)C[C@@]2(C)OC(=O)C=C12 [LOLIOLIDE] | > 10 µM | > 10 µM | > 10 µM | > 10 µM | > 10 µM | > 10 µM | – | –
COc1cc(C=O)cc(OC)c1O | > 10 µM | > 10 µM | > 10 µM | > 10 µM | – | – | – | –
C[C@H]1[C@H](C)CC[C@]2(C(=O)O)CC[C@]3(C)C(=CC[C@@H]4[C@@]5(C)CC[C@H](OC(=O)c6ccc(Cl)cc6)C(C)(C)[C@@H]5CC[C@]43C)[C@H]12 | – | – | > 10 µM | > 10 µM | > 10 µM | > 10 µM | – | –
C=C(C)[C@@H]1CC[C@]2(C(=O)O)CC[C@]3(C)[C@H](CC[C@@H]4[C@@]5(C)C[C@@H](O)[C@H](OC(=O)/C=C/c6ccc(O)cc6)C(C)(C)[C@@H]5CC[C@]43C)[C@@H]12 | > 10 µM | > 10 µM | > 10 µM | > 10 µM | 4.7 µM | > 10 µM | – | –
C=C(C)[C@@H]1CC[C@]2(CO)CC[C@]3(C)[C@H](CC[C@@H]4[C@@]5(C)CC[C@H](O)C(C)(C)[C@@H]5CC[C@]43C)[C@@H]12 [BETULIN] | > 10 µM | > 10 µM | > 10 µM | > 10 µM | 8.8 µM | > 10 µM | – | –
C=C(C)[C@@H]1CC[C@]2(C(=O)O)CC[C@]3(CO)[C@H](CC[C@@H]4[C@@]5(C)CC[C@H](O)C(C)(C)[C@@H]5CC[C@]43C)[C@@H]12 | > 10 µM | > 10 µM | > 10 µM | > 10 µM | > 10 µM | > 10 µM | – | –
CC(=O)CC[C@@H](C1=C[C@@](C)(O)CCC1=O)C(C)C | > 10 µM | > 10 µM | > 10 µM | > 10 µM | – | – | – | –
CC1=CC(=O)CC(C)(C)[C@@]1(O)/C=C/[C@@H](C)O [BLUMENOL A] | > 10 µM | > 10 µM | > 10 µM | > 10 µM | > 10 µM | > 10 µM | – | –
CC(=O)O[C@H]1C(=O)[C@@]2(C)[C@H]([C@H](OC(=O)c3ccccc3)[C@]3(O)C[C@H](OC(=O)[C@H](O)[C@@H](NC(=O)c4ccccc4)c4ccccc4)C(C)=C1C3(C)C)[C@]1(OC(C)=O)CO[C@@H]1C[C@@H]2O [PACLITAXEL] | 0.013 µM | 0.013 µM | 0.009 µM | 0.017 µM | – | – | – | –
CC1=CC(=O)CC(C)(C)[C@H]1/C=C/[C@@H](C)O | > 10 µM | > 10 µM | > 10 µM | > 10 µM | – | – | – | –
C=C(C)[C@@H]1CC[C@]2(C(=O)O)CC[C@]3(C(=O)O)[C@H](CC[C@@H]4[C@@]5(C)CC[C@H](O)C(C)(C)[C@@H]5CC[C@]43C)[C@@H]12 | > 10 µM | > 10 µM | > 10 µM | > 10 µM | > 10 µM | > 10 µM | – | –
CC(=O)/C=C/[C@@]1(O)C(C)=CC(=O)CC1(C)C | > 10 µM | > 10 µM | > 10 µM | – | – | > 10 µM | – | –
C=C(C)[C@@H]1CC[C@]2(C(=O)O)CC[C@]3(C)[C@H](CC[C@@H]4[C@@]5(C)C[C@@H](O)[C@H](O)C(C)(C)[C@@H]5CC[C@]43C)[C@@H]12 [ALPHITOLIC ACID] | > 10 µM | > 10 µM | > 10 µM | > 10 µM | 8.7 µM | > 10 µM | – | –
C=C(C)[C@@H]1CC[C@]2(C(=O)O)CC[C@]3(C)[C@H](CC[C@@H]4[C@@]5(C)CC[C@H](OC(=O)/C=C/c6ccc(O)c(OC)c6)C(C)(C)[C@@H]5CC[C@]43C)[C@@H]12 | – | – | > 10 µM | > 10 µM | 5.4 µM | 0.51 µM | – | –
CC1(C)CC[C@]2(C(=O)O)CC[C@]3(C)C(=CC[C@@H]4[C@@]5(C)CC[C@H](O)C(C)(C)[C@@H]5CC[C@]43C)[C@@H]2C1 [OLEANOLIC_ACID] | > 10 µM | > 10 µM | > 10 µM | > 10 µM | 2.4 µM | > 10 µM | – | –
CC(=O)/C=C/[C@]12O[C@@]1(C)C[C@@H](O)CC2(C)C | > 10 µM | > 10 µM | > 10 µM | > 10 µM | – | – | – | –
C[C@H]1[C@H](C)CC[C@]2(C(=O)O)CC[C@]3(C)C(=CC[C@@H]4[C@@]5(C)CC[C@H](O)C(C)(C)[C@@H]5CC[C@]43C)[C@H]12 [URSOLIC ACID] | – | 13.1 µg/mL | 11.1 µg/mL | 5.9 µM | 0.031 µM | 3.5 µM | 11.1 to 13.1 µg/mL (≈ 24.3 to 28.7 µM) | 11.1 to 13.1 µg/mL (≈ 24.3 to 28.7 µM)
C=C(C)[C@@H]1CC[C@]2(C(=O)OC)CC[C@]3(C(=O)O)[C@H](CC[C@@H]4[C@@]5(C)CC[C@H](O)C(C)(C)[C@@H]5CC[C@]43C)[C@@H]12 | – | – | > 10 µM | > 10 µM | 1.5 µM | > 10 µM | – | –
COc1cc2c(=O)oc3c(OC)c(O)cc4c(=O)oc(c1OC)c2c34 | > 10 µM | > 10 µM | > 10 µM | – | 1.6 µM | > 10 µM | – | –
C=C(C)[C@@H]1CC[C@]2(C(=O)O)CC[C@]3(C)[C@H](CC[C@@H]4[C@@]5(C)CC[C@H](O)C(C)(C)[C@@H]5CC[C@]43C)[C@@H]12 [BETULINIC ACID] | – | – | > 10 µM | > 10 µM | – | 3.5 µM | – | –
C[C@H]1[C@H](C)CC[C@]2(CO)CC[C@]3(C)C(=CC[C@@H]4[C@@]5(C)CC[C@H](O)C(C)(C)[C@@H]5CC[C@]43C)[C@H]12 [UVAOL] | > 10 µM | > 10 µM | > 10 µM | > 10 µM | > 10 µM | > 10 µM | – | –
COc1c(C)c(O)c2c(=O)cc(-c3ccc(O)cc3)oc2c1C [SIDEROXYLIN] | > 10 µM | > 10 µM | > 10 µM | > 10 µM | > 10 µM | > 10 µM | – | –
COc1c(C)c(O)c2c(c1C)O[C@H](c1ccc(O)cc1)CC2=O | > 10 µM | 6 µM | > 10 µM | > 10 µM | – | – | – | –
CC1(C)CC[C@]2(CO)CC[C@]3(C)C(=CC[C@@H]4[C@@]5(C)CC[C@H](O)C(C)(C)[C@@H]5CC[C@]43C)[C@@H]2C1 [ERYTHRODIOL] | > 10 µM | > 10 µM | > 10 µM | > 10 µM | > 10 µM | > 10 µM | – | –
COc1c(OC)c2oc(=O)c3cc4c(c5oc(=O)c(c1OC)c2c53)OCO4 | > 10 µM | > 10 µM | > 10 µM | – | > 10 µM | > 10 µM | – | –
COc1c(O)cc2c(=O)oc3c4c(cc5c(=O)oc1c2c35)OCO4 | > 10 µM | > 10 µM | > 10 µM | > 10 µM | – | > 10 µM | – | –
